# ChEMBL document CHEMBL3352372, “Design, synthesis and 3D-QSAR studies of new diphenylamine containing 1,2,4-triazoles as potential antitubercular agents” (Eur J Med Chem, 2014)
# System: Mycobacterium tuberculosis
# Assay: Antitubercular activity Mycobacterium tuberculosis H37Rv assessed as growth inhibition after 5 days by MABA method
# Type: functional
# Details: not given
# Summary of the method: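 Log-phase H37Rv was diluted to a final OD550 of 0.05 in Middlebrook 7H9 broth, and compounds in DMSO were added in 96-well plates. After a further 24 h at 37 °C/5% CO2, fluorescence was read (ex 544 nm, em 590 nm). Inhibition was scored against the untreated control, with >90% inhibition counted as active in the initial screen.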
row,Compound,-logMIC
1,O=C1CSC(c2ccccc2)N1n1c(Cc2ccccc2Nc2c(Cl)cccc2Cl)n[nH]c1=S (stereo not drawn),4.301
2,COc1ccc(C2SCC(=O)N2n2c(Cc3ccccc3Nc3c(Cl)cccc3Cl)n[nH]c2=S)cc1OC (stereo not drawn),4.301
3,S=c1n(CN2CCCCC2)nc(Cc2ccccc2Nc2c(Cl)cccc2Cl)n1/N=C/c1ccco1,5.204
4,COc1ccc(C2SCC(=O)N2n2c(Cc3ccccc3Nc3c(Cl)cccc3Cl)n[nH]c2=S)cc1 (stereo not drawn),4.301
5,S=c1n(CN2CCOCC2)nc(Cc2ccccc2Nc2c(Cl)cccc2Cl)n1/N=C/c1ccco1,5.505
6,O=C1CSC(c2ccncc2)N1n1c(Cc2ccccc2Nc2c(Cl)cccc2Cl)n[nH]c1=S (stereo not drawn),4.903

# Same assay, conditions: Mycobacterium tuberculosis, H37Rv, 120 h
row,Compound,MIC [µM]
1,O=C1CSC(c2ccccc2)N1n1c(Cc2ccccc2Nc2c(Cl)cccc2Cl)n[nH]c1=S (stereo not drawn),50
2,COc1ccc(C2SCC(=O)N2n2c(Cc3ccccc3Nc3c(Cl)cccc3Cl)n[nH]c2=S)cc1OC (stereo not drawn),50
3,S=c1n(CN2CCCCC2)nc(Cc2ccccc2Nc2c(Cl)cccc2Cl)n1/N=C/c1ccco1,6.25
4,COc1ccc(C2SCC(=O)N2n2c(Cc3ccccc3Nc3c(Cl)cccc3Cl)n[nH]c2=S)cc1 (stereo not drawn),50
5,S=c1n(CN2CCOCC2)nc(Cc2ccccc2Nc2c(Cl)cccc2Cl)n1/N=C/c1ccco1,3.12
6,O=C1CSC(c2ccncc2)N1n1c(Cc2ccccc2Nc2c(Cl)cccc2Cl)n[nH]c1=S (stereo not drawn),12.5

# System: Mycobacterium tuberculosis
# Assay: Antitubercular activity Mycobacterium tuberculosis H37Rv assessed as growth inhibition after 30 days by agar microdilution method
# Type: functional
# Details: not given
# Summary of the method: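 M. tuberculosis H37Rv (ATCC 27294) grown on L-J medium, harvested in 0.85% saline with 0.05% Tween-80. Compounds, from a DMSO stock, were added as twofold dilutions to Middlebrook 7H10 agar with OADC in tubes. After 30 days of incubation, tubes were compared with untreated H37Rv control tubes. The lowest concentration giving complete inhibition of colonies was reported.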
row,Compound,MIC [µM]
1,S=c1n(CN2CCCCC2)nc(Cc2ccccc2Nc2c(Cl)cccc2Cl)n1/N=C/c1ccco1,6.25
2,S=c1n(CN2CCOCC2)nc(Cc2ccccc2Nc2c(Cl)cccc2Cl)n1/N=C/c1ccco1,3.12
3,O=C1CSC(c2ccncc2)N1n1c(Cc2ccccc2Nc2c(Cl)cccc2Cl)n[nH]c1=S (stereo not drawn),6.25

# System: Staphylococcus aureus
# Assay: Antibacterial activity Staphylococcus aureus ATCC-25923 assessed as growth inhibition after 24 hrs by twofold serial dilution technique
# Type: functional
# Details: ATCC-25923, 24 h
# Summary of the method: (§1)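 Tube twofold serial dilution of compounds dissolved in DMSO, under aseptic conditions. Solvent, growth (negative) and drug (ampicillin) controls were run alongside. Tubes were incubated 24 h at 37 °C. MIC was taken as the lowest concentration giving apparent complete inhibition of growth. Strains were first screened by cup plate method.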
row,Compound,MIC [µM]
1,O=C1CSC(c2ccccc2)N1n1c(Cc2ccccc2Nc2c(Cl)cccc2Cl)n[nH]c1=S (stereo not drawn),12.5
2,COc1ccc(C2SCC(=O)N2n2c(Cc3ccccc3Nc3c(Cl)cccc3Cl)n[nH]c2=S)cc1OC (stereo not drawn),100
3,S=c1n(CN2CCCCC2)nc(Cc2ccccc2Nc2c(Cl)cccc2Cl)n1/N=C/c1ccco1,25
4,COc1ccc(C2SCC(=O)N2n2c(Cc3ccccc3Nc3c(Cl)cccc3Cl)n[nH]c2=S)cc1 (stereo not drawn),12.5
5,S=c1n(CN2CCOCC2)nc(Cc2ccccc2Nc2c(Cl)cccc2Cl)n1/N=C/c1ccco1,12.5
6,O=C1CSC(c2ccncc2)N1n1c(Cc2ccccc2Nc2c(Cl)cccc2Cl)n[nH]c1=S (stereo not drawn),25

# System: Bacillus spizizenii
# Assay: Antibacterial activity Bacillus Bacillus subtilis ATCC 6633 assessed as growth inhibition after 24 hrs by twofold serial dilution technique
# Type: functional
# Details: ATCC 6633, 24 h
# Summary of the method: as §1
row,Compound,MIC [µM]
1,O=C1CSC(c2ccccc2)N1n1c(Cc2ccccc2Nc2c(Cl)cccc2Cl)n[nH]c1=S (stereo not drawn),12.5
2,COc1ccc(C2SCC(=O)N2n2c(Cc3ccccc3Nc3c(Cl)cccc3Cl)n[nH]c2=S)cc1OC (stereo not drawn),100
3,S=c1n(CN2CCCCC2)nc(Cc2ccccc2Nc2c(Cl)cccc2Cl)n1/N=C/c1ccco1,25
4,COc1ccc(C2SCC(=O)N2n2c(Cc3ccccc3Nc3c(Cl)cccc3Cl)n[nH]c2=S)cc1 (stereo not drawn),100
5,S=c1n(CN2CCOCC2)nc(Cc2ccccc2Nc2c(Cl)cccc2Cl)n1/N=C/c1ccco1,12.5
6,O=C1CSC(c2ccncc2)N1n1c(Cc2ccccc2Nc2c(Cl)cccc2Cl)n[nH]c1=S (stereo not drawn),12.5

# System: Escherichia coli
# Assay: Antibacterial activity Escherichia coli ATCC-25922 assessed as growth inhibition after 24 hrs by twofold serial dilution technique
# Type: functional
# Details: ATCC-25922, 24 h
# Summary of the method: as §1
row,Compound,MIC [µM]
1,O=C1CSC(c2ccccc2)N1n1c(Cc2ccccc2Nc2c(Cl)cccc2Cl)n[nH]c1=S (stereo not drawn),12.5
2,COc1ccc(C2SCC(=O)N2n2c(Cc3ccccc3Nc3c(Cl)cccc3Cl)n[nH]c2=S)cc1OC (stereo not drawn),100
3,S=c1n(CN2CCCCC2)nc(Cc2ccccc2Nc2c(Cl)cccc2Cl)n1/N=C/c1ccco1,12.5
4,COc1ccc(C2SCC(=O)N2n2c(Cc3ccccc3Nc3c(Cl)cccc3Cl)n[nH]c2=S)cc1 (stereo not drawn),100
5,S=c1n(CN2CCOCC2)nc(Cc2ccccc2Nc2c(Cl)cccc2Cl)n1/N=C/c1ccco1,12.5
6,O=C1CSC(c2ccncc2)N1n1c(Cc2ccccc2Nc2c(Cl)cccc2Cl)n[nH]c1=S (stereo not drawn),50

# System: Pseudomonas aeruginosa
# Assay: Antibacterial activity Pseudomonas aeruginosa ATCC-27853 assessed as growth inhibition after 24 hrs by twofold serial dilution technique
# Type: functional
# Details: ATCC-27853, 24 h
# Summary of the method: as §1
row,Compound,MIC [µM]
1,O=C1CSC(c2ccccc2)N1n1c(Cc2ccccc2Nc2c(Cl)cccc2Cl)n[nH]c1=S (stereo not drawn),12.5
2,COc1ccc(C2SCC(=O)N2n2c(Cc3ccccc3Nc3c(Cl)cccc3Cl)n[nH]c2=S)cc1OC (stereo not drawn),100
3,S=c1n(CN2CCCCC2)nc(Cc2ccccc2Nc2c(Cl)cccc2Cl)n1/N=C/c1ccco1,25
4,COc1ccc(C2SCC(=O)N2n2c(Cc3ccccc3Nc3c(Cl)cccc3Cl)n[nH]c2=S)cc1 (stereo not drawn),100
5,S=c1n(CN2CCOCC2)nc(Cc2ccccc2Nc2c(Cl)cccc2Cl)n1/N=C/c1ccco1,25
6,O=C1CSC(c2ccncc2)N1n1c(Cc2ccccc2Nc2c(Cl)cccc2Cl)n[nH]c1=S (stereo not drawn),50

# System: not listed separately
# Assay: Cytotoxicity against african green monkey Vero cells after 72 hrs by MTT assay
# Type: cell-based
# Details: chlorocebus sabaeus
# Summary of the method: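 After media removal and a PBS wash, dilutions were added with DMSO control, then incubated 72 h at 37 °C, 5% CO2. Cells were washed, given MTT for 3 h in the dark, and solubilized in DMSO 1–2 h. CC50 was extrapolated from plotted % inhibition (100 − % viability) against concentration.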
row,Compound,CC50 at 72 h [µM]
1,S=c1n(CN2CCCCC2)nc(Cc2ccccc2Nc2c(Cl)cccc2Cl)n1/N=C/c1ccco1,> 300
2,S=c1n(CN2CCOCC2)nc(Cc2ccccc2Nc2c(Cl)cccc2Cl)n1/N=C/c1ccco1,> 300

# System: not listed separately
# Assay: Cytotoxicity against human HepG2 cells after 72 hrs by MTT assay
# Type: cell-based
# Details: not given
row,Compound,CC50 at 72 h [µM]
1,S=c1n(CN2CCCCC2)nc(Cc2ccccc2Nc2c(Cl)cccc2Cl)n1/N=C/c1ccco1,262
2,S=c1n(CN2CCOCC2)nc(Cc2ccccc2Nc2c(Cl)cccc2Cl)n1/N=C/c1ccco1,> 300
